Source: ChEMBL document CHEMBL1139291, “Syntheses and opioid receptor binding properties of carboxamido-substituted opioids” (Bioorg Med Chem Lett, 2009)

Columns and labels:
[1] = target: T1, Kappa-type opioid receptor (Homo sapiens, UniProt P41145); assay: Activity at human cloned kappa opioid receptor expressed in CHO cells by [35S]GTPgammaS binding assay; format: functional, cell-based
[2] = target: Delta-type opioid receptor (Homo sapiens, UniProt P41143); assay: Displacement of [3H]Naltrindole form human delta opioid receptor expressed in CHO cells; format: cell-based
Summary of the method: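 Membranes from CHO cells stably expressing the human receptor incubated with 12 concentrations of compound and 0.2 nM [3H]naltrindole in 50 mM Tris–HCl, pH 7.5, with 10 mM MgCl2 and 0.5 mM PMSF, for 3 h at 25 °C. Filters were soaked in 0.1% PEI before filtration and scintillation counting. IC50 came from log-probit fit, and Ki = IC50/(1 + [radioligand]/Kd).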

[3] = target: T1, Kappa-type opioid receptor; assay: Displacement of [3H]U69593 form human kappa opioid receptor expressed in CHO cells; format: cell-based
[4] = target: Mu-type opioid receptor (Cavia porcellus, UniProt P97266); assay: Displacement of [3H]DAMGO form mu opioid receptor in guinea pig brain
[5] = Displacement of [3H]Naltrindole form delta opioid receptor in guinea pig brain; set-up: species or system Cavia porcellus
Summary of the method: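 Guinea pig brain membrane protein incubated with 12 concentrations of compound and 0.2 nM [3H]naltrindole in 50 mM Tris–HCl, pH 7.5, with 10 mM MgCl2 and 0.5 mM PMSF, for 3 h at 25 °C. Samples filtered onto polyethyleneimine-soaked glass fiber filters, washed, and counted by scintillation. IC50 came from log-probit fit, and Ki = IC50/(1 + [radioligand]/Kd).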

[6] = target: Kappa-type opioid receptor (Cavia porcellus, UniProt P41144); assay: Displacement of [3H]U69593 form kappa opioid receptor in guinea pig brain
[7] = target: T2, Mu-type opioid receptor (Homo sapiens, UniProt P35372); assay: Displacement of [3H]DAMGO form human mu opioid receptor expressed in CHO cells; format: cell-based
[8] = tested on: CHO; assay: Ratio of Ki for human mu opioid receptor to Ki for human kappa opioid receptor expressed in CHO cells; format: cell-based
[9] = tested on: CHO; assay: Ratio of Ki for human delta opioid receptor to Ki for human kappa opioid receptor expressed in CHO cells; format: cell-based
[10] = target: T2, Mu-type opioid receptor; assay: Activity at human cloned mu opioid receptor expressed in CHO cells by [35S]GTPgammaS binding assay; format: functional, cell-based
[11] = organism: Cavia porcellus; assay: Ratio of Ki for delta opioid receptor to Ki for kappa opioid receptor in guinea pig brain
[12] = target: T1, Kappa-type opioid receptor; assay: Activity at human cloned kappa opioid receptor expressed in CHO cells assessed as inhibition of U50488-induced [35S]GTPgammaS binding; format: functional, cell-based
[13] = target: T2, Mu-type opioid receptor; assay: Activity at human cloned mu opioid receptor expressed in CHO cells assessed as inhibition of DAMGO-induced [35S]GTPgammaS binding; format: functional, cell-based

Sequence of Kappa-type opioid receptor (Cavia porcellus, UniProt P41144) (P41144 whole entry): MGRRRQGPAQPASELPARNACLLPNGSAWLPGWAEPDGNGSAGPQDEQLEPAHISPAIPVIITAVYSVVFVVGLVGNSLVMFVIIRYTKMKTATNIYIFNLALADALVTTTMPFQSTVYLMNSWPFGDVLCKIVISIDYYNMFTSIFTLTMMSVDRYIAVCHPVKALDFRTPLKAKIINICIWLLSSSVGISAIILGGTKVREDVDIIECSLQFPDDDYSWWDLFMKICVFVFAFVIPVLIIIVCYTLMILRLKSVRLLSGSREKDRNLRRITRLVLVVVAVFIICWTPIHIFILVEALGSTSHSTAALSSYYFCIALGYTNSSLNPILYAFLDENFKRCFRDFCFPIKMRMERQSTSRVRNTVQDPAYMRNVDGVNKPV
T1 sequence (P41145 whole entry): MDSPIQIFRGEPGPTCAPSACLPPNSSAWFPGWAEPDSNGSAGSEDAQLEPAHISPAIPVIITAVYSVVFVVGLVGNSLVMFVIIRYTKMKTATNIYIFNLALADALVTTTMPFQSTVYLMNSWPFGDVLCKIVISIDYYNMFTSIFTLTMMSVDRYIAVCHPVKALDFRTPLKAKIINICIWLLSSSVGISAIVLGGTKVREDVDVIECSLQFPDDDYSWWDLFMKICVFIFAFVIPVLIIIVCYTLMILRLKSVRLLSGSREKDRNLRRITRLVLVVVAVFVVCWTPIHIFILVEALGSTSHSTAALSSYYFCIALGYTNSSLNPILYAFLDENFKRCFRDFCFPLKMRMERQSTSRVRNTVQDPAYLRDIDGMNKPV
Sequence of Mu-type opioid receptor (Cavia porcellus, UniProt P97266) (P97266 whole entry): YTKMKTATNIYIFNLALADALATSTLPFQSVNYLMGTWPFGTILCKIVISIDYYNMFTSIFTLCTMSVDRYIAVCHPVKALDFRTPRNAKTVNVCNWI
Sequence of Delta-type opioid receptor (P41143 whole entry): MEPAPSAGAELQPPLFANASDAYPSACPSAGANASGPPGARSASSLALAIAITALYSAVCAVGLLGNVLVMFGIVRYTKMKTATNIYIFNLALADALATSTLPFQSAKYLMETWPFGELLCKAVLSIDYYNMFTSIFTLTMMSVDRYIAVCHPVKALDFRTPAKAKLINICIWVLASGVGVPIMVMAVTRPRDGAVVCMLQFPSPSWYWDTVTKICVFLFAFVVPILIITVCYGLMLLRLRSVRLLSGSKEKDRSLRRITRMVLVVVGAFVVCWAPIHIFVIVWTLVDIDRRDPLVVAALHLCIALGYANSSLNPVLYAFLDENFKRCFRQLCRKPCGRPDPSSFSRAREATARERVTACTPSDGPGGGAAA
T2 sequence (P35372 whole entry): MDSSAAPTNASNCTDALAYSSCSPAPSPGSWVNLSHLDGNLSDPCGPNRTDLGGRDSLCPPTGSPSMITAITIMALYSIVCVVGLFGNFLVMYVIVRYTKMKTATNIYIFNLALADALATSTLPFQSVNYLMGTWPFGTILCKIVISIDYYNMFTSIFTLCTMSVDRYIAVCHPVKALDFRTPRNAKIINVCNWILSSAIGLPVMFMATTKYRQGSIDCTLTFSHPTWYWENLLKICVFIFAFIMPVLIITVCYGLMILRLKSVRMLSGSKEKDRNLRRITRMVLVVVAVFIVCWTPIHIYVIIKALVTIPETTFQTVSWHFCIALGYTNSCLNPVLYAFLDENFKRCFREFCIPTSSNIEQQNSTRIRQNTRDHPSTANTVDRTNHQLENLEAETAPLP

Row | SMILES | EC50 [1] | Ki [2] | Ki [3] | Ki [5] | Ki [7] | Ratio Ki [8] | Ratio Ki [9] | also measured
1 | Oc1ccc2c(c1)[C@@]13CCCC[C@@]1(O)[C@@H](C2)N(CC1CCC1)CC3 [BUTORPHANOL] | 2.9 nM | – | – | – | – | – | – | –
2 | CC(C)=CCN1CC[C@@]2(C)c3cc(O)ccc3C[C@@H]1[C@@H]2C (relative stereo) | – | 180 nM | 3 nM | – | – | – | – | –
3 | C[C@@H]1[C@@H]2Cc3ccc(C(N)=O)cc3[C@@]1(C)CCN2C[C@H]1CCCO1 | 170 nM | – | – | 34 nM | – | – | – | Ki [4]: 2.9 nM; Ki [6]: 2.8 nM
4 | CC(C)=CCN1CC[C@@]2(C)c3cc(C(N)=O)ccc3C[C@@H]1[C@@H]2C (relative stereo) | – | 220 nM | 5.6 nM | – | – | – | – | –
5 | CN(C)C[C@H]1CCCC[C@]1(O)c1cccc(C(N)=O)c1 (relative stereo) | – | 2400 nM | 350 nM | – | 9.5 nM | 0.03 | 7 | –
6 | C[C@H]1C2Cc3ccc(O)cc3[C@@]1(C)CCN2CCc1ccccc1 | 8.1 nM | 5 nM | 2 nM | – | 0.2 nM | 0.1 | 2.5 | EC50 [10]: 27 nM
7 | NC(=O)c1ccc2c3c1O[C@H]1[C@@H](O)CC[C@@]4(O)[C@@H](C2)N(CC2CC2)CC[C@]314 | – | > 10000 nM | 100 nM | – | 7.1 nM | 0.07 | – | –
8 | NC(=O)c1ccc2c3c1O[C@H]1C(=O)CC[C@@]4(O)[C@@H](C2)N(CC2CC2)CC[C@]314 | – | – | 0.36 nM | – | – | 0.065 | 50 | –
9 | CCC12CCN(CC3CC3)C(C(=O)c3ccc(C(N)=O)cc31)C2C (stereo not drawn) | – | – | – | 9.8 nM | – | – | – | Ki [4]: 1.2 nM; Ratio Ki [11]: 14
10 | NC(=O)c1ccc2c3c1O[C@H]1C4NC5C(C[C@@]6(O)[C@H]7Cc8ccc(C(N)=O)c9c8[C@@]6(CCN7CC6CC6)[C@H]5O9)C4C[C@@]4(O)[C@@H](C2)N(CC2CC2)CC[C@]314 (stereo partly drawn) | – | 1000 nM | 21 nM | – | 400 nM | 19 | 50 | –
11 | CC1C2Cc3ccc(C(N)=O)cc3C1(C)CCN2CCc1ccccc1 (stereo not drawn) | 4.4 nM | 1.2 nM | 0.55 nM | – | 0.015 nM | 0.03 | 2 | EC50 [10]: 5.3 nM; IC50 [12]: 640 nM
12 | CCC12CCN(CC3CC3)C(C(=O)c3ccc(O)cc31)C2C (stereo not drawn) | – | – | – | 3.4 nM | – | – | – | Ki [4]: 0.78 nM
13 | CN1CC[C@]23c4c5ccc(C(N)=O)c4O[C@H]2[C@@H](O)C=C[C@H]3[C@H]1C5 | – | – | – | 1900 nM | – | – | – | Ki [4]: 34 nM; Ratio Ki [11]: 1; Ki [6]: 2000 nM
14 | C[C@H]1[C@@H]2Cc3ccc(O)cc3[C@]1(C)CCN2C [METAZOCINE] | 120 nM | 140 nM | 9.9 nM | – | 3.8 nM | 0.4 | 14 | EC50 [10]: 40 nM
15 | CN(C)C[C@H]1CCCC[C@]1(O)c1cccc(O)c1 (relative stereo) [O-DESMETHYL TRAMADOL] | – | 2900 nM | 450 nM | – | – | – | – | –
16 | C=CCN1CC[C@]23c4c5ccc(C(N)=O)c4O[C@@H]2[C@@H](O)C=C[C@H]3[C@H]1C5 | – | > 10000 nM | 100 nM | – | 18 nM | 0.2 | – | –
17 | CC1C2Cc3ccc(C(N)=O)cc3C1(C)CCN2C (stereo not drawn) | – | 320 nM | 19 nM | – | 1.6 nM | 0.08 | 17 | IC50 [13]: 25 nM; EC50 [10]: 24 nM
18 | CC1C2C(=O)c3ccc(C(N)=O)cc3C1(C)CCN2CC1CC1 (stereo not drawn) | 9.6 nM | – | – | 20 nM | – | – | – | Ki [4]: 1.4 nM
19 | COc1cccc(C2(O)CCCCC2CN(C)C)c1 (stereo not drawn) [TRAMADOL] | – | 9.4 nM | 14 nM | – | – | – | – | –
20 | CC1C2Cc3ccc(O)cc3[C@@]1(C)CCN2C[C@@H]1CCCO1 (single isomer, unassigned) | 1 nM | – | – | 3.6 nM | – | – | – | IC50 [13]: 17 nM; Ki [4]: 0.19 nM; Ratio Ki [11]: 40; EC50 [10]: 2.7 nM; Ki [6]: 0.09 nM
21 | NC(=O)c1ccc2c(c1)[C@@]13CCCC[C@@]1(O)[C@@H](C2)N(CC1CCC1)CC3 | 3.8 nM | 14 nM | 0.39 nM | – | 0.15 nM | 0.38 | 40 | IC50 [13]: 30 nM
22 | C[C@H]1[C@H]2C(=O)c3ccc(O)cc3[C@]1(C)CCN2CC1CC1 [KETAZOCINE] | 3.3 nM | – | – | 20 nM | – | – | – | IC50 [13]: 130 nM; EC50 [10]: 21 nM; Ki [6]: 1 nM
23 | NC(=O)c1ccc2c3c1O[C@H]1[C@H](O)CC[C@@]4(O)[C@@H](C2)N(CC2CC2)CC[C@]314 | – | > 10000 nM | 30 nM | – | 2.5 nM | 0.08 | – | –
24 | CC1C2Cc3ccc(C(N)=O)cc3C1(C)CCN2CC1CC1 (stereo not drawn) | – | 5.2 nM | – | – | – | – | – | –
25 | C=CCN1CC[C@]23c4c5ccc(O)c4O[C@H]2[C@@H](O)C=C[C@H]3[C@H]1C5 [NALORPHINE] | – | 120 nM | 0.38 nM | – | 0.19 nM | 0.5 | 320 | –
26 | C[C@@H]1[C@@H]2Cc3ccc(O)cc3[C@@]1(C)CCN2C[C@H]1CCCO1 | 41 nM | – | – | 67 nM | – | – | – | Ki [4]: 4 nM; Ratio Ki [11]: 45; Ki [6]: 1.5 nM
27 | C[C@@H]1[C@@H]2Cc3ccc(C(N)=O)cc3[C@@]1(C)CCN2C[C@@H]1CCCO1 | 30 nM | – | – | 2 nM | – | – | – | Ki [4]: 0.052 nM; Ki [6]: 0.089 nM
28 | C=C1CC[C@@]2(O)[C@H]3Cc4ccc(C(N)=O)c5c4[C@@]2(CCN3CC2CC2)[C@H]1O5 | – | 67 nM | 2.1 nM | – | 2.6 nM | 1 | 32 | –
